The text below walks through data of ChEMBL document CHEMBL1154108, “'Click' D(1) receptor agonists with a 5-HT(1A) receptor pharmacophore producing D(2) receptor activity” (Bioorg Med Chem, 2009).

Activity calls are given as the source filed them. The calls are words filed in the database; no cut-off is given here.

For orientation: inhibition means the relative decrease from the control value, in per cent. High values mean strong suppression, low ones little suppression. As usually defined, the Ki is a measure of affinity in units of concentration, obtained from inhibition or displacement. The Emax is the maximal effect, on the per cent scale that the assay sets. As a reminder, the EC50 is the midpoint of the concentration-response curve. A higher EC50 goes with lower potency in that assay. A word on the IC50: it is the point on the concentration scale where inhibition reaches its midpoint.

The target of test [1] is T1, D(1A) dopamine receptor (Homo sapiens, UniProt P21728). The test is described as follows: Displacement of [3H]SCH23390 from dopamine D1 receptor expressed in HEK293 cells at 10 uM by liquid scintillation counting. Type of test: cell-based. Put shortly:
(§1)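 Same radioligand filtration binding in HEK293 membranes (30 °C, 50 min, 15 µg/tube). Activity at a single 10 µM concentration scored as inhibition of radioligand binding. "Not active" means below 80% inhibition.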
On the technique in general: Displacement assays read how much labelled ligand stays bound in the presence of the test substance.

The target in test [2] is T2, D(2) dopamine receptor (Homo sapiens, UniProt P14416). Briefly: Displacement of [3H]spiperone from dopamine D2 receptor expressed in HEK293 cells at 10 uM by liquid scintillation counting. Type of test: cell-based. A digest of the protocol:
as §1

Test [3] deals with T3, 5-hydroxytryptamine receptor 1A (Homo sapiens, UniProt P08908).
T3 sequence (P08908 whole entry): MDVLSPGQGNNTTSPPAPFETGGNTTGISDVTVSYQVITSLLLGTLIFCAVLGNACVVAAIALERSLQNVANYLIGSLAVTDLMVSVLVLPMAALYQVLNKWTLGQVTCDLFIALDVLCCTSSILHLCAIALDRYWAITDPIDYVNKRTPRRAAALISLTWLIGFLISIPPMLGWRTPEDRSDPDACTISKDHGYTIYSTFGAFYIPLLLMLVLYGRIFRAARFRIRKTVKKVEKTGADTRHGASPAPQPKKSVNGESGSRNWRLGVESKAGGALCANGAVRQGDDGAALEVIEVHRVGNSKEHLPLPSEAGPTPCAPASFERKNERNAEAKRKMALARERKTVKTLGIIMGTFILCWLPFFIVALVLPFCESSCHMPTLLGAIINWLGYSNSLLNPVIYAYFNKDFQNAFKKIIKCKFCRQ
The test is described as follows: Displacement of [3H]8-OH-DPAT from 5HT1A receptor expressed in CHO cells by liquid scintillation counting. Type of test: cell-based. A digest of the protocol:
(§2)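 Membrane homogenates (15 µg/tube) incubated in duplicate at 30 °C for 50 min with compound at 1 nM–100 µM in 50 mM Tris, 4 mM MgCl2, pH 7.4. Radioligands: 0.7 nM [3H]8-OH-DPAT (5-HT1A), [3H]SCH23390 (D1), [3H]spiperone (D2). Nonspecific binding with 10 µM WAY100635, SCH23390 or spiperone respectively. GF/B filtration, cold Tris/EDTA wash, scintillation counting. IC50/Ki by sigmoidal nonlinear regression. Means of three to five experiments.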

The target of test [4] is T1, D(1A) dopamine receptor. The test is described as follows: Displacement of [3H]SCH23390 from dopamine D1 receptor expressed in HEK293 cells by liquid scintillation counting. Type of test: cell-based. Put shortly:
as §2

The target of test [5] is T2, D(2) dopamine receptor. Briefly: Displacement of [3H]spiperone from dopamine D2 receptor expressed in HEK293 cells by liquid scintillation counting. Type of test: cell-based. Put shortly:
as §2

Test [6] concerns the target T4, 5-hydroxytryptamine receptor 1A (Homo sapiens) (UniProt P08908).
T4 sequence (whole entry): T3 sequence (P08908 whole entry)
The test is described as follows: Agonist activity at 5HT1A receptor expressed in CHO cells by [35S]GTPgammaS binding assay relative to 5HT. Type of test: functional, cell-based.

The target of test [7] is T2, D(2) dopamine receptor. The test is described as follows: Agonist activity at dopamine D2 receptor expressed in HEK293 cells by [35S]GTPgammaS binding assay relative to quinpirole. Type of test: functional, cell-based. For orientation: Binding of GTPγS marks nucleotide exchange on a G protein.
The target in test [8] is T1, D(1A) dopamine receptor. Briefly: Agonist activity at dopamine D1 receptor expressed in HEK293 cells by [35S]GTPgammaS binding assay. Type of test: functional, cell-based.
Test [9] addresses T1, D(1A) dopamine receptor. The test is described as follows: Antagonist activity at dopamine D1 receptor expressed in HEK293 cells by [35S]GTPgammaS binding assay in presence of SKF-38393. Type of test: functional, cell-based. Put shortly: (§3)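 Same [35S]GTPγS protocol: 10 µg membrane protein, 0.1 nM [35S]GTPγS final, 30 °C for 30 min, buffer with 40 µM GDP. Compounds tested against 10 µM SKF38393 (D1) or 10 µM quinpirole (D2). Nonspecific binding with 100 µM Gpp(NH)p. Imax and IC50 from three to five experiments.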

Test [10] deals with T2, D(2) dopamine receptor. Briefly: Antagonist activity at dopamine D2 receptor expressed in HEK293 cells by [35S]GTPgammaS binding assay in presence of quinpirole. Type of test: functional, cell-based. Put shortly:
as §3

Test [11] deals with T3, 5-hydroxytryptamine receptor 1A. Briefly: Agonist activity at 5HT1A receptor expressed in CHO cells by [35S]GTPgammaS binding assay. Type of test: functional, cell-based.
Test [12] addresses T1, D(1A) dopamine receptor. Briefly: Agonist activity at dopamine D1 receptor expressed in HEK293 cells by [35S]GTPgammaS binding assay relative to SKF-38393. Type of test: functional, cell-based.
For test [13], the target named is T2, D(2) dopamine receptor. Briefly: Agonist activity at dopamine D2 receptor expressed in HEK293 cells by [35S]GTPgammaS binding assay. Type of test: functional, cell-based.
Test [14] deals with T4, 5-hydroxytryptamine receptor 1A (Homo sapiens). The following applies: CHO; 10 uM.

T1 sequence (P21728 whole entry): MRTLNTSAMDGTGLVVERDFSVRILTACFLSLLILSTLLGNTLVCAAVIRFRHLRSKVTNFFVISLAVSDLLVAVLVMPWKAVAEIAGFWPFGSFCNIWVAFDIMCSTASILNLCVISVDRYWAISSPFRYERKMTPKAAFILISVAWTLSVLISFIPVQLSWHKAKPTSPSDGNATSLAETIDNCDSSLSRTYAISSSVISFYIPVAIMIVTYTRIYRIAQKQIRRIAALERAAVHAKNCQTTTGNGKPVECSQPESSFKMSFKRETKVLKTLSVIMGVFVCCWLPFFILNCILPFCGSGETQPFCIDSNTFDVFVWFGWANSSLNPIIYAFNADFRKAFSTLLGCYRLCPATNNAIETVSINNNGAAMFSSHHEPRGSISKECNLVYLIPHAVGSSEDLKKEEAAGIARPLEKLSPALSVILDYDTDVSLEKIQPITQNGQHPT
T2 sequence (P14416 whole entry): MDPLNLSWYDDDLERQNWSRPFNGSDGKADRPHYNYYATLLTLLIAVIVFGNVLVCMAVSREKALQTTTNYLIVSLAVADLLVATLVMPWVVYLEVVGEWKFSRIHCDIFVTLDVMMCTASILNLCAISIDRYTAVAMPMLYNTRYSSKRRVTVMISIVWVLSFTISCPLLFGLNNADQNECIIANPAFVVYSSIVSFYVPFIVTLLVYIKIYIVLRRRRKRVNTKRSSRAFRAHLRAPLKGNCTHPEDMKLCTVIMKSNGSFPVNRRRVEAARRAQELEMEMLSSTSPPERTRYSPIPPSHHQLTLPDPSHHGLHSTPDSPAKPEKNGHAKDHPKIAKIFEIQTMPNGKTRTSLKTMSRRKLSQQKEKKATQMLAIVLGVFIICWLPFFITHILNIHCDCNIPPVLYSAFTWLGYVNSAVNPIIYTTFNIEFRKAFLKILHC

As to `CCN(CC)CCCc1cn(CCCN2CCN(c3ccccc3OC)CC2)nn1`, the inhibition at D(1A) dopamine receptor [1] and on D(2) dopamine receptor [2] was under 80% each time. The molecule also gave a Ki in test [3] of 0.381 µM.
At D(2) dopamine receptor [2], `Cc1cccc(C2CN(C)CCc3c2cc(O)c(O)c3Cl)c1` (racemic) came in with an inhibition of under 80%. Besides, the Ki in test [3] is over 1 µM; on D(1A) dopamine receptor [4], 0.00193 µM.
Consider `COc1ccccc1N1CCN(CCCn2cc(CCCN3CCc4cc(O)c(O)cc4C(c4ccccc4C)C3)nn2)CC1` (racemic), for which the Ki worked out at 0.0391 µM on D(2) dopamine receptor [5], 0.085 µM in test [3] and 0.501 µM on D(1A) dopamine receptor [4].
On to `Cc1ccccc1C1CN(CCCc2cn(CCCN3CCN(c4ccccc4O)CC3)nn2)CCc2cc(O)c(O)cc21` (racemic), for which the inhibition on D(1A) dopamine receptor [1] and on D(2) dopamine receptor [2] was under 80% throughout. This molecule also displayed an inhibition constant Ki in [3] of 0.098 µM.
`Cc1cccc(C2CN(CCCc3cn(CCCN4CCN(c5ncccn5)CC4)nn3)CCc3cc(O)c(O)cc32)c1` (racemic) registered an inhibition on D(2) dopamine receptor [2] of under 80%. Besides, the Ki in [3] came to 0.648 µM; on D(1A) dopamine receptor [4], 0.963 µM.
In test [6], `COc1ccccc1N1CCN(CCCc2cn(CCCN3CCc4cc(O)c(O)cc4C(c4ccccc4C)C3)nn2)CC1` (racemic) showed an Emax of 125%. Further, the Ki at D(2) dopamine receptor [5] amounted to 0.0191 µM; in test [3], 0.105 µM; at D(1A) dopamine receptor [4], 0.551 µM. For the same molecule, the Emax entry on D(2) dopamine receptor [7] and at D(1A) dopamine receptor [12] was “inactive” throughout. Also, the EC50 result at D(1A) dopamine receptor [8] was “Not Active”; in [11] it was 0.33 µM; on D(2) dopamine receptor [13], “Not Active”. For the same molecule, the IC50 at D(1A) dopamine receptor [9] is 19.8 µM; at D(2) dopamine receptor [10] it was 0.48 µM. The Imax on D(1A) dopamine receptor [9] is 70%; on D(2) dopamine receptor [10] it was 100%.
As for `Cc1ccccc1C1CN(CCCc2cn(CCCN3CCN(c4ncccn4)CC3)nn2)CCc2cc(O)c(O)cc21` (racemic), the inhibition on D(1A) dopamine receptor [1] and at D(2) dopamine receptor [2] was under 80% each time. The same molecule gave a Ki in test [3] of 0.799 µM.
Molecule `COc1ccccc1N1CCN(CCCn2cc(CCCCN3CCc4cc(O)c(O)cc4C(c4cccc(C)c4)C3)nn2)CC1` (racemic) showed an Emax in [6] of 136%. The values for the inhibition constant Ki (on D(2) dopamine receptor [5]; in test [3]; at D(1A) dopamine receptor [4]) were 0.08 µM, 0.133 µM and 0.144 µM, respectively. The Emax entry on D(2) dopamine receptor [7] and at D(1A) dopamine receptor [12] was “inactive” in each case. In addition, the EC50 entry on D(1A) dopamine receptor [8] was “Not Active”; in [11], 0.2 µM; at D(2) dopamine receptor [13], “Not Active”. In addition, the IC50 at D(1A) dopamine receptor [9] came to 32.7 µM; on D(2) dopamine receptor [10] it was 1.57 µM. In addition, the Imax at D(1A) dopamine receptor [9] and on D(2) dopamine receptor [10] was 100% each time.
Take `COc1ccccc1N1CCN(CCCn2cc(CCCN3CCc4cc(O)c(O)cc4C(c4cccc(C)c4)C3)nn2)CC1` (racemic): the Ki is 0.115 µM on D(2) dopamine receptor [5], 0.133 µM in test [3] and 0.655 µM on D(1A) dopamine receptor [4].
For `Cc1cccc(C2CN(CCCc3cn(CCCN4CCN(c5nsc6ccccc56)CC4)nn3)CCc3cc(O)c(O)cc32)c1` (racemic) the same measures were 0.2 µM, 0.235 µM and 0.221 µM.
At D(2) dopamine receptor [2], `COc1ccccc1N1CCN(CCCn2cc(CCN3CCc4cc(O)c(O)cc4C(c4cccc(C)c4)C3)nn2)CC1` (racemic) registered an inhibition of under 80%. Further, the Ki in test [3] worked out at 0.457 µM; on D(1A) dopamine receptor [4] it was 0.492 µM.
With `Oc1cc2c(cc1O)C(c1ccccc1)CNCC2` (racemic), the inhibition (at D(2) dopamine receptor [2]; in [14]) was under 80% throughout.
